Results pooled from the literature.
Each line is one published result; the experiments were not run side by side.
Observed: tubulin polymerisation
Action: inhibitor

COc1cc2c(cc1OS(N)(=O)=O)CCN(Cc1cc(OC)c(OC)c(OC)c1)C2
IC50 (absorbance): > 20 µM

COc1ccc(N(C)c2nc(C)nc3c2CCC3)cc1
IC50 (absorbance): 1.6 µM

COc1ccc(/C=C\c2cc(OC)c(OC)c(OC)c2)cc1O
IC50 (absorbance): 1.4 µM

COc1ccc([S+]([O-])c2ccc(OC)c(OC)c2OC)cc1 (centres unmarked)
IC50 (absorbance; pH 6.6): > 40 µM

CCCOc1ccc(Nc2cc(C)nc3ccc(Cl)cc23)cc1
IC50: > 100 µM

COc1ccc(Sc2ccccc2)c(OC)c1OC
IC50 (absorbance; pH 6.6): > 40 µM

COc1cc2c(cc1O)CCN(Cc1cc(OC)c(OC)c(OC)c1)C2
IC50 (absorbance): > 20 µM

CCCOc1ccc(N(C)c2cc(C)nc3ccc(Cl)cc23)cc1
IC50: 5.4 µM

COc1ccc(C(=O)c2cc3c(-c4ccccc4)c(O)ccc3o2)cc1
IC50 (absorbance): 2.8 µM

COc1ccc(S(=O)(=O)c2ccccc2)c(OC)c1OC
IC50 (absorbance; pH 6.6): > 40 µM

COc1ccc(N(C)c2nc(C)nc3c2C[C@@H](C)C3)cc1 (racemic)
IC50 (absorbance): 1.9 µM
